Entries after “also recorded” stand apart in the source; their conditions may differ. Where two headings read alike, the source gives them in different places.

Experimental findings from paper PMC8929358 (Pharmacology Research & Perspectives, 2021) are described below.

The format of data set [1] is in vivo, rat. The note with it: oral 100 mg/kg; for Feces, % of administered dose: feces pools 0–48 h. The essentials:
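In Sprague Dawley rats given 100 mg/kg [14C]-labelled compound (100 μCi/kg) orally in 0.2% HPMC, heparinized blood was taken by cardiac puncture at 2–168 h. Plasma was precipitated with MeOH/ACN (50:50), dried under N2 and reconstituted. Urine (0–6, 6–24 h) and feces (0–12, 12–24, 24–48 h) were pooled and stored at −80°C. Analysis used accurate-mass LC-MS with offline radiodetection.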

Data set [2] is classed as in vivo, rat. The note with it: plasma; for Tmax: median (range).
The next data set has as its target T1, rat soluble COMT (Rattus norvegicus, UniProt P22734).
T1 sequence (P22734 1-221 isoform P22734-2): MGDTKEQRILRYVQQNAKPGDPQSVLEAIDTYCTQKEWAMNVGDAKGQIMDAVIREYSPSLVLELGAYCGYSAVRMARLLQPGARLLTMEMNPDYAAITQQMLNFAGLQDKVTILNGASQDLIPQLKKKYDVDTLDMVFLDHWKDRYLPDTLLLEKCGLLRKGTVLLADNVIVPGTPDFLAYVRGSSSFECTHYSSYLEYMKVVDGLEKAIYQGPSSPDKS
The experiment in a line: COMT activity. Type of data set: biochemical. The note with it: for Effect upon COMT activity: up to 3000 nM.

A further data set has as its system HLS9, HIS9, and SULT1A1. The experiment in a line: Inhibition of opicapone sulfation, result in words for all enzyme sources. Type of data set: biochemical, human. The following applies: acetaminophen 1–500 μM; quercetin and 2,6-dichloro-4-nitrophenol 0.05–100 μM.
[3] abbreviates: rat, po, 1 g/kg, t max, oral 1 g/kg opicapone.

By AUC(0-t) is commonly meant exposure summed from dosing to a finite time, without extrapolation to infinity. The Cmax is the maximum level reached in the sampled fluid or tissue. The IC50 is the concentration at which inhibition is half-maximal. For `Cc1nc(Cl)c(-c2noc(-c3cc(O)c(O)c([N+](=O)[O-])c3)n2)c(C)c1Cl` [BIA 9‐1079, 5-(3-(2,5-dichloro-4,6-dimethylpyridin-3-yl)-1,2,4-oxadiazol-5-yl)-3-nitrobenzene-1,2-diol], in data set [1] (ND = not detected, 100 mg/kg), the “Feces, % of administered dose” value was determined as 1.14%. The “Detectable in the circulation up to (time post-dose)” value in data set [1] (plasma) worked out at 8 h. In data set [2] (rat, po, 1 g/kg), this compound yielded an AUC(0-t) of 4080 ng·h/mL and a Cmax of 381 ng/mL. Besides, in data set [2] (setting [3]), the Tmax came to 4 h. In addition, on rat soluble COMT, the 50% inhibitory concentration (IC50) was 128 nM and the “Effect upon COMT activity” value is listed as “active in inhibiting the enzyme”.
In data set [2] (rat, po, 1 g/kg), `COc1cc(-c2nc(-c3c(C)c(Cl)c(C)[n+]([O-])c3Cl)no2)cc([N+](=O)[O-])c1O` [BIA 9‐1100, 2,5-dichloro-3-(5-(4-hydroxy-3-methoxy-5-nitrophenyl)-1,2,4-oxadiazol-3-yl)-4,6-dimethylpyridine 1-oxide] showed an area under the curve AUC(0-t) of 7920 ng·h/mL and a Cmax of 1420 ng/mL. For the same compound, the Tmax in data set [2] (setting [3]) came out at 1.5 h. Further, at rat soluble COMT, the “Effect upon COMT activity” value is reported as “no modulatory effect”.
With `COc1c(O)cc(-c2nc(-c3c(C)c(Cl)c(C)[n+]([O-])c3Cl)no2)cc1[N+](=O)[O-]` [BIA 9‐1104, 2,5-dichloro-3-(5-(3-hydroxy-4-methoxy-5-nitrophenyl)-1,2,4-oxadiazol-3-yl)-4,6-dimethylpyridine 1-oxide], at rat soluble COMT, the concentration for half-maximal inhibition (IC50) was 429 nM and the “Effect upon COMT activity” value is recorded as “active in inhibiting the enzyme; also recorded: endowed with activity in inhibiting COMT”.
Regarding `Cc1nc(Cl)c(-c2noc(-c3cc(OS(=O)(=O)O)c(O)c([N+](=O)[O-])c3)n2)c(C)c1Cl.c1ccncc1` [BIA 9‐1105, pyridinium 5-(3-(2,5-dichloro-4,6-dimethylpyridin-3-yl)-1,2,4-oxadiazol-5-yl)-2-hydroxy-3-nitrophenyl sulfate], the C max in data set [2] (oral 1 g/kg opicapone, mean (SD)) is 58.2 (32.6) ng/ml. The “AUC0–t” value in data set [2] (oral 1 g/kg opicapone, mean (SD), sampling to 48 h) is given as 1322.5 (503.5) ng.h/ml. In addition, the Tmax in data set [2] (oral 1 g/kg opicapone) was 16 (8–24) h.
Take `Cc1c(Cl)c(C)[n+]([O-])c(Cl)c1-c1noc(-c2cc(O[C@@H]3O[C@H](C(=O)O)[C@@H](O)[C@H](O)[C@H]3O)c(O)c([N+](=O)[O-])c2)n1` [BIA 9‐1106, 3-(5-(3-((2S,3R,4S,5S,6S)-6-carboxy-3,4,5-trihydroxytetrahydro-2H-pyran-2-yloxy)-4-hydroxy-5-nitrophenyl)-1,2,4-oxadiazol-3-yl)-2,5-dichloro-4,6-dimethylpyridine 1-oxide]: the “Urine, % of administered dose” value in data set [1] (urine pools 0–24 h, ND = not detected) was found to be 0.85%. The peak concentration (Cmax) in data set [2] (rat, po, 1 g/kg) was determined as 4290 ng/mL.
In the case of `Cc1nc(Cl)c(-c2noc(-c3cc(O[C@@H]4O[C@H](C(=O)O)[C@@H](O)[C@H](O)[C@H]4O)c(O)c([N+](=O)[O-])c3)n2)c(C)c1Cl` [BIA 9‐1107, (2S,3S,4S,5R,6S)-6-(5-(3-(2,5-dichloro-4,6-dimethylpyridin-3-yl)-1,2,4-oxadiazol-5-yl)-2-hydroxy-3-nitrophenoxy)-3,4,5-trihydroxy-tetrahydro-2H-pyran-2-carboxylic acid], in data set [2] (oral 1 g/kg opicapone), the “Amount detected in circulation” value is listed as “only traceable amounts”.
`Nc1cc(C(=O)O)cc(O)c1O` [BIA 9‐3721, 3-amino-4,5-dihydroxybenzoic acid]: the “Feces, % of administered dose” value in data set [1] (ND = not detected) came out at 1.87%.
For `CC(=O)Nc1cc(C(=O)O)cc(O)c1O` [BIA 9‐3752, 3-acetamido-4,5-dihydroxybenzoic acid], the “Effect upon COMT activity” value on rat soluble COMT is given as “no modulatory effect”.
On to `O=[N+]([O-])c1cc(Cl)c(O)c(Cl)c1` [DCNP, 2,6‐dichloro‐4‐nitrophenol], for which the “Inhibition of the sulfate conjugation of opicapone” value (“Inhibition” for short) with HLS9, HIS9, and SULT1A1 is “completely inhibited”.
As to `O=c1c(O)c(-c2ccc(O)c(O)c2)oc2cc(O)cc(O)c12` [Quercetin, quercetin], the “Inhibition” value with HLS9, HIS9, and SULT1A1 is listed as “completely inhibited”.
Take `CC(=O)Nc1ccc(O)cc1` [acetaminophen]: the “Inhibition” value in the data set with HLS9, HIS9, and SULT1A1 was “No inhibition”.
